# Measurements taken from ChEMBL document CHEMBL1153333, “Structure-activity relationship studies of curcumin analogues” (Bioorg Med Chem Lett, 2009).
# Legend:
# [1] = tested on: LNCaP; assay: Antiproliferative activity against human LNCAP cells after 72 hrs by MTT assay; type: functional, cell-based
# [2] = tested on: PC-3; assay: Antiproliferative activity against human PC3 cells after 72 hrs by MTT assay; type: functional, cell-based; conditions: PC-3, 72 h
# [3] = tested on: MCF7; assay: Antiproliferative activity against human MCF7 cells after 72 hrs by MTT assay; type: functional, cell-based; conditions: MCF7, 72 h
# [4] = Antiproliferative activity against human MCF10A cells after 72 hrs by MTT assay; type: cell-based; conditions: MCF-10A
# Procedure, shortened: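 Spontaneously immortalized, non-malignant human mammary epithelial MCF-10A cells were exposed to compounds for 72 h. Viability was read by MTT assay, and IC50 was taken from that read-out.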
# [5] = tested on: MDA-MB-231; assay: Antiproliferative activity against human MDA-MB-231 cells after 72 hrs by MTT assay; type: functional, cell-based; conditions: MDA-MB-231, 72 h
# [6] = tested on: MCF7; assay: Ratio of IC50 for human MCF10A cells to IC50 for human MCF7 cells
# Procedure, shortened: (§1)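 Selectivity ratio is the IC50 on non-malignant MCF-10A cells divided by the IC50 on the cancer cell line.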
# [7] = tested on: MCF-10A; assay: Ratio of IC50 for human MCF10A cells to IC50 for human PC3 cells; procedure, shortened: as §1
# [8] = tested on: LNCaP; assay: Ratio of IC50 for human MCF10A cells to IC50 for human LNCAP cells; procedure, shortened: as §1
# [9] = tested on: MDA-MB-231; assay: Ratio of IC50 for human MCF10A cells to IC50 for human MDA-MB-231 cells; procedure, shortened: as §1
smiles,measurement,setting,value
COc1cc(/C=C/C(=O)CC(=O)/C=C/c2ccc(O)c(OC)c2)ccc1O [CURCUMIN],IC50,[1],19.6 µM
same,IC50,[2],19.8 µM
same,IC50,[3],21.5 µM
same,IC50,[4],30.1 µM
same,IC50,[5],25.6 µM
O=C(/C=C/c1ccc(O)cc1)/C=C/c1ccc(O)cc1,IC50,[1],5.8 µM
same,IC50,[2],9.5 µM
same,IC50,[3],6.9 µM
same,IC50,[5],3.9 µM
COc1ccc(/C=C/C(=O)/C=C(O)/C=C/c2ccc(OC)c(OC)c2)cc1OC [DIMETHYLCURCUMIN],IC50,[1],3.9 µM
same,IC50,[2],5.9 µM
same,IC50,[3],5.4 µM
same,IC50,[4],31.5 µM
same,IC50,[5],4.9 µM
COc1cccc(/C=C/C(=O)/C=C(O)/C=C/c2cccc(OC)c2)c1,IC50,[1],34.7 µM
same,IC50,[2],40 µM
same,IC50,[3],25.9 µM
same,IC50,[5],31.9 µM
COc1cc(/C=C/C(=O)/C=C(O)/C=C/c2ccc(OS(N)(=O)=O)c(OC)c2)ccc1OS(N)(=O)=O,IC50,[1],5.9 µM
same,IC50,[2],7.5 µM
same,IC50,[3],5.5 µM
same,IC50,[5],3.1 µM
COc1ccc(/C=C/C(=O)/C=C/c2ccc(OC)c(O)c2)cc1O,IC50,[1],2.6 µM
same,IC50,[2],5.9 µM
same,IC50,[3],2.9 µM
same,IC50,[5],3.1 µM
COc1cc(/C=C/C(=O)/C=C/c2cc(OC)cc(OC)c2)cc(OC)c1,Ratio IC50,[6],>=5
same,IC50,[1],2.1 µM
same,Ratio IC50,[7],>=5
same,Ratio IC50,[8],>=5
same,IC50,[2],2.5 µM
same,Ratio IC50,[9],>=5
same,IC50,[3],2.7 µM
same,IC50,[4],> 50 µM
same,IC50,[5],1.5 µM
CC(=O)Oc1ccc(/C=C/C(=O)/C=C(O)/C=C/c2ccc(OC(C)=O)c(OC(C)=O)c2)cc1OC(C)=O,IC50,[1],20.2 µM
same,IC50,[2],12.9 µM
same,IC50,[3],17.8 µM
same,IC50,[5],12.3 µM
COc1cc(/C=C/C(O)=C/C(=O)/C=C/c2ccc(OS(N)(=O)=O)c(OC)c2)ccc1O,IC50,[1],20 µM
same,IC50,[2],19.3 µM
same,IC50,[3],15.1 µM
same,IC50,[5],14.3 µM
COc1ccc(/C=C/C(=O)/C=C(O)/C=C/c2ccc(OC)c(OS(N)(=O)=O)c2)cc1OS(N)(=O)=O,IC50,[1],7.7 µM
same,IC50,[2],7.4 µM
same,IC50,[3],5.5 µM
same,IC50,[5],6.5 µM
COc1cc(OC)c(/C=C/C(=O)/C=C/c2c(OC)cc(OC)cc2OC)c(OC)c1,Ratio IC50,[6],25
same,IC50,[1],0.5 µM
same,Ratio IC50,[7],25
same,Ratio IC50,[8],25
same,IC50,[2],2.1 µM
same,Ratio IC50,[9],25
same,IC50,[3],0.4 µM
same,IC50,[4],> 50 µM
same,IC50,[5],0.6 µM
O=C(/C=C/c1ccc(O)cc1)CC(=O)/C=C/c1ccc(O)cc1 [BISDEMETHOXYCURCUMIN],IC50,[1],19.7 µM
same,IC50,[2],27.3 µM
same,IC50,[3],24.3 µM
same,IC50,[5],21.9 µM
COc1ccc(/C=C/C(=O)/C=C/c2ccc(OC)c(OC)c2)cc1OC,IC50,[1],2.2 µM
same,IC50,[2],2.9 µM
same,IC50,[3],2.5 µM
same,IC50,[5],1.6 µM
COc1cc(/C=C/C(=O)/C=C/c2cc(OC)c(O)c(OC)c2)cc(OC)c1O,IC50,[1],2.5 µM
same,IC50,[2],3.6 µM
same,IC50,[3],1.7 µM
same,IC50,[5],2.7 µM
COc1cc(/C=C/c2cc(/C=C/c3ccc(O)c(OC)c3)[nH]n2)ccc1O [CURCUMIN PYRAZOLE],Ratio IC50,[6],>=5
same,IC50,[1],3.4 µM
same,Ratio IC50,[7],>=5
same,Ratio IC50,[8],>=5
same,IC50,[2],5.6 µM
same,Ratio IC50,[9],>=5
same,IC50,[3],5.9 µM
same,IC50,[4],> 50 µM
same,IC50,[5],6.6 µM
NS(=O)(=O)Oc1ccc(/C=C/C(=O)/C=C/c2ccc(OS(N)(=O)=O)cc2)cc1,IC50,[1],5.1 µM
same,IC50,[2],5.1 µM
same,IC50,[3],3.5 µM
same,IC50,[5],4.2 µM
COc1cc(/C=C/C(O)=C/C(=O)/C=C/c2ccc(OC)c(OC)c2)ccc1O [METHYLCURCUMIN],IC50,[1],6.8 µM
same,IC50,[2],20.9 µM
same,IC50,[3],15.4 µM
same,IC50,[5],7.2 µM
COc1cc(OC)c(OC)cc1/C=C/C(=O)/C=C/c1cc(OC)c(OC)cc1OC,Ratio IC50,[6],>=5
same,IC50,[1],1.7 µM
same,Ratio IC50,[7],>=5
same,Ratio IC50,[8],>=5
same,IC50,[2],4.6 µM
same,Ratio IC50,[9],>=5
same,IC50,[3],2.4 µM
same,IC50,[4],> 50 µM
same,IC50,[5],2.4 µM
COc1cc(/C=C/c2cc(/C=C/c3ccc(O)c(OC)c3)n(C)n2)ccc1O,IC50,[1],12.1 µM
same,IC50,[2],16.2 µM
same,IC50,[3],15.8 µM
same,IC50,[5],20.4 µM
COc1cc(/C=C/C(=O)/C=C/c2ccc(OS(N)(=O)=O)c(OC)c2)ccc1OS(N)(=O)=O,IC50,[1],2.4 µM
same,IC50,[2],6.1 µM
same,IC50,[3],6.6 µM
same,IC50,[5],1.7 µM
COc1cc(/C=C/C(=O)/C=C(O)/C=C/c2cc(OC)c(OS(N)(=O)=O)c(OC)c2)cc(OC)c1OS(N)(=O)=O,IC50,[1],10.4 µM
same,IC50,[2],13.1 µM
same,IC50,[3],4.7 µM
same,IC50,[5],5.5 µM
COc1cc(/C=C/C(=O)/C=C/c2ccc(O)c(OC)c2)ccc1O,IC50,[1],2.7 µM
same,IC50,[2],3.9 µM
same,IC50,[3],2.4 µM
same,IC50,[5],2.8 µM
COc1cc(/C=C/C(=O)/C=C/c2cc(OC)c(OS(N)(=O)=O)c(OC)c2)cc(OC)c1OS(N)(=O)=O,IC50,[1],1.9 µM
same,IC50,[2],2.4 µM
same,IC50,[3],1.5 µM
same,IC50,[5],0.6 µM
COc1ccc(/C=C/C(=O)/C=C(O)/C=C/c2ccc(OC)c(O)c2)cc1O,IC50,[1],> 40 µM
same,IC50,[2],> 40 µM
same,IC50,[3],> 40 µM
same,IC50,[5],> 40 µM
